pIC50: −log10 of the molar value. Activity calls are given as the source filed them. No cut-off for these calls is given here.
How the values were obtained:
[1] = tested on: Influenza A virus; test: Antiviral activity against Influenza A virus (A/Mexico/4108/2009(H1N1)) infected in MDCK cells assessed as inhibited virus-induced cytopathic effect incubated for 2 days by XTT assay; format: functional, organism-based
[2] = biological target: T1, Adenosine kinase (Homo sapiens, UniProt P55263); test: Drug metabolism in human HCT116 cells assessed as ADK-mediated compound phosphorylation by measuring parent compound level per 5x10^5 cells at 10 umol/L after 1 hr by UPLC-MS/MS analysis; format: ADME, cell-based; settings: 10 µM
How it was run: (§1)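 BJ (normal) and HCT116 (malignant) cells exposed to nucleoside at 1 or 10 μmol/L for 1 or 3 h. Intracellular nucleoside and its monophosphate quantified against synthetic monophosphate standards. Values given as pmol per 5 × 10^5 cells.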

[3] = Chemical stability of the compound assessed as compound remaining after 120 mins relative to control; format: physicochemical; settings: read-out: Stability
[4] = tested on: CCRF-CEM; test: Inhibition of DNA synthesis in human CCRF-CEM cells assessed as DNA synthesis level at 5 times IC50 concentration after 24 hrs by BrdU incorporation assay (reference value: 43.39%); format: functional; set-up: scale not given: the % may be the effect or the level left
[5] = biological target: T1, Adenosine kinase; test: Drug metabolism in human HCT116 cells assessed as ADK-mediated compound phosphorylation by measuring parent compound level per 5x10^5 cells at 1 umol/L after 3 hrs by UPLC-MS/MS analysis; format: ADME, cell-based; settings: 1 µM; how it was run: as §1
[6] = Chemical stability of the compound assessed as compound remaining after 15 mins relative to control; format: physicochemical; settings: read-out: Stability
[7] = tested on: HCT-116; test: Antiproliferative activity against p53 gene knocked out human HCT116 cells after 3 days by MTS assay; format: functional, cell-based; settings: HCT-116, 72 h
[8] = biological target: T1, Adenosine kinase; test: Drug metabolism in human HCT116 cells assessed as ADK-mediated compound phosphorylation by measuring parent compound level per 5x10^5 cells at 1 umol/L after 1 hr by UPLC-MS/MS analysis; format: ADME, cell-based; settings: 1 µM; how it was run: as §1
[9] = tested on: DNA; test: Induction of DNA damage in human U2OS cells transfected with 53BP1-GFP fusion gene assessed as increase in number of foci per nucleus at 1 to 5 times IC50 concentration measured at 1 hr intervals for 11 hrs by fluorescence-based assay; format: functional, cell-based
How it was run: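 U2OS osteosarcoma reporter line stably expressing 53BP1-GFP treated up to 11 h, with etoposide as the double-strand-break reference. 53BP1 foci in nuclei imaged by confocal microscopy (40× objective).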

[10] = tested on: CCRF-CEM; test: RNA incorporation activity in human CCRF-CEM assessed as NMP content per microgram of nucleic acid at 3.52 uM after 2.5 hrs by […]; format: functional
How it was run: (§2)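 CCRF-CEM cells exposed to nucleoside for 2.5 h, then harvested at once. RNA and DNA isolated separately and enzymatically digested; nucleoside content of each nucleic acid fraction quantified by HPLC-MS.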

[11] = biological target: T1, Adenosine kinase; test: Drug metabolism in human BJ cells assessed as ADK-mediated compound phosphorylation by measuring parent compound level per 5x10^5 cells at 10 umol/L after 1 hr by UPLC-MS/MS analysis; format: ADME, cell-based; settings: 10 µM; how it was run: as §1
[12] = tested on: CCRF-CEM; test: DNA incorporation activity in human CCRF-CEM assessed as NMP content per microgram of nucleic acid at 3.52 uM after 2.5 hrs by […]; format: functional; how it was run: as §2
[13] = biological target: T1, Adenosine kinase; test: Drug metabolism in human HCT116 cells assessed as ADK-mediated compound phosphorylation by measuring parent compound level per 5x10^5 cells at 10 umol/L after 3 hrs by UPLC-MS/MS analysis; format: ADME, cell-based; settings: 10 µM; how it was run: as §1
[14] = Antiproliferative activity against human CEM-DNR-bulk cells after 3 days by MTS assay; settings: 72 h
[15] = biological target: T1, Adenosine kinase; test: Drug metabolism in human BJ cells assessed as ADK-mediated compound phosphorylation by measuring parent compound level per 5x10^5 cells at 1 umol/L after 1 hr by UPLC-MS/MS analysis; format: ADME, cell-based; settings: 1 µM; how it was run: as §1
[16] = biological target: T1, Adenosine kinase; test: Drug metabolism in human BJ cells assessed as ADK-mediated compound phosphorylation by measuring parent compound level per 5x10^5 cells at 10 umol/L after 3 hrs by UPLC-MS/MS analysis; format: ADME, cell-based; settings: 10 µM; how it was run: as §1
[17] = tested on: HCT-116; test: Antiproliferative activity against human HCT116 cells after 3 days by MTS assay; format: functional, cell-based; settings: HCT-116, 72 h
[18] = tested on: CCRF-CEM; test: Induction of cell cycle arrest in human CCRF-CEM cells assessed as accumulation at G2/M phase at IC50 concentration after 24 hrs by propidium iodide-staining based flow cytometry (reference value: 19.22%); format: functional
[19] = biological target: T1, Adenosine kinase; test: Drug metabolism in human BJ cells assessed as ADK-mediated compound phosphorylation by measuring parent compound level per 5x10^5 cells at 1 umol/L after 3 hrs by UPLC-MS/MS analysis; format: ADME, cell-based; settings: 1 µM; how it was run: as §1
[20] = tested on: CCRF-CEM; test: Antiproliferative activity against human CCRF-CEM cells after 3 days by MTS assay; format: functional, cell-based; settings: 72 h
[21] = tested on: OCI-AML2; test: Mitochondrial toxicity in human OCI-AML2 cells assessed as inhibition of MT-ND1 gene expression at 1 to 5 times IC50 after 24 to 72 hrs by RT-PCR analysis; format: cell-based
How it was run: (§3)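 Expression of the mitochondrial genes MT-CO2 and MT-ND1 measured.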

[22] = tested on: OCI-AML2; test: Mitochondrial toxicity in human OCI-AML2 cells assessed as inhibition of MT-CO2 gene expression at 1 to 5 times IC50 after 24 to 72 hrs by RT-PCR analysis; format: cell-based; how it was run: as §3
[23] = Mitochondrial toxicity in human OCI-AML2 cells assessed as reduction in oxidative phosphorylation-based viability after 72 hrs by CellTiterGlo assay; format: cell-based
How it was run: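 OCI-AML2 leukemia cells, which rely on mitochondrial OXPHOS, treated for 3 days in a survival assay; IC50 reported.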

[24] = tested on: OCI-AML2; test: Mitochondrial toxicity in human OCI-AML2 cells assessed as effect on ATP5A protein expression at 1 to 5 times IC50 after 24 to 72 hrs by Western blot analysis; format: cell-based
[25] = tested on: OCI-AML2; test: Mitochondrial toxicity in human OCI-AML2 cells assessed as reduction in CO2 protein expression at 1 to 5 times IC50 after 24 to 72 hrs by Western blot analysis; format: cell-based
[26] = tested on: CCRF-CEM; test: DNA incorporation activity in human CCRF-CEM assessed as NMP content per microgram of nucleic acid at 4.48 uM after 2.5 hrs by […]; format: functional; how it was run: as §2
[27] = tested on: CCRF-CEM; test: DNA incorporation activity in human CCRF-CEM assessed as dMP content per microgram of nucleic acid at 4.48 uM after 2.5 hrs […]; format: functional
[28] = tested on: CCRF-CEM; test: RNA incorporation activity in human CCRF-CEM assessed as NMP content per microgram of nucleic acid at 4.48 uM after 2.5 hrs […]; format: functional
[29] = tested on: OCI-AML2; test: Mitochondrial toxicity in human OCI-AML2 cells assessed as reduction in SDHB protein expression at 1 to 5 times IC50 after 24 to 72 hrs by Western blot analysis; format: cell-based
[30] = tested on: OCI-AML2; test: Mitochondrial toxicity in human OCI-AML2 cells assessed as effect on UQCRC2 protein expression at 1 to 5 times IC50 after 24 to 72 hrs by Western blot analysis; format: cell-based

T1 sequence (P55263 whole entry): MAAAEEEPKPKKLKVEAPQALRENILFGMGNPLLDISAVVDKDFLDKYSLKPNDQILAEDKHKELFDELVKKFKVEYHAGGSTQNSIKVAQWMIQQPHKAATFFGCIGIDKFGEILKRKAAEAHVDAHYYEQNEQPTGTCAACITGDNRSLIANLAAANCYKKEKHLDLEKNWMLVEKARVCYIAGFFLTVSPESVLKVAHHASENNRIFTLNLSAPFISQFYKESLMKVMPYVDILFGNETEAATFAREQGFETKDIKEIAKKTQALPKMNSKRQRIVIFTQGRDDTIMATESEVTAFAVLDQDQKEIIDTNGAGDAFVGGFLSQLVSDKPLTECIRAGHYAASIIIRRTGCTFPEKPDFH

SMILES	Activity [1]	Drug metabolism [2] [pmol]	remaining at 2 h [3] [%]	Activity [4] [%]	Drug metabolism [5] [pmol]	remaining at 0.25 h [6] [%]	pIC50 [7]	Drug metabolism [8] [pmol]	Activity [9]	Drug metabolism [11] [pmol]	Drug metabolism [13] [pmol]	pIC50 [14]	Drug metabolism [15] [pmol]	Drug metabolism [16] [pmol]	pIC50 [17]	Activity [18] [%]	Drug metabolism [19] [pmol]	pIC50 [20]	inhibition (INH) [21] [%]	inhibition (INH) [22] [%]	also measured
Cc1ncnc2c1c1c(ccn1C)n2[C@@H]1O[C@H](CO)[C@@H](O)[C@H]1O	inactive	450.1	91	59.89	136.87	98	6.48	54.04	Active	220.71	476.53	< 4.30	87.1	753.01	6.48	17.22	173.96	6.68	–	–	Activity [10]: 3.74 fmol; Activity [12]: 14.1 fmol
CSc1ncnc2c1c1occc1n2[C@@H]1O[C@H](CO)[C@@H](O)[C@H]1O	inactive	–	96	41.8	–	99	6.68	–	–	–	–	5.25	–	–	6.66	17.31	–	6.85	50	50	IC50 at 72 h [23]: 190 nM
Cc1ncnc2c1c1occc1n2[C@@H]1O[C@H](CO)[C@@H](O)[C@H]1O	inactive	119.93	96	38.88	66.31	99	6.35	27.92	Active	338.91	177.9	< 4.30	155.12	464.66	6.35	16.12	247.21	6.62	50	50	Activity [24]: Non-Toxic; Activity [25]: Toxic; Activity [26]: 14.3 fmol; Activity [27]: 15.4 fmol; IC50 at 72 h [23]: 340 nM; Activity [28]: 3.4 fmol; Activity [29]: Toxic; Activity [30]: Non-Toxic

Reference: ChEMBL document CHEMBL4330056, “Synthesis and Cytotoxic and Antiviral Profiling of Pyrrolo- and Furo-Fused 7-Deazapurine Ribonucleosides” (J Med Chem, 2018)
